Reference: ChEMBL document CHEMBL1155278, “3,4-Diaryl-isoxazoles and -imidazoles as potent dual inhibitors of p38alpha mitogen activated protein kinase and casein kinase 1delta” (J Med Chem, 2009)

Assays:
[1] = target: T1, Dual specificity tyrosine-phosphorylation-regulated kinase 3 (Homo sapiens) (UniProt O43781); assay: Inhibition of DYRK3 assessed as residual activity at 10 uM by Cherenkov counting relative to control in presence of 5 uM ATP
T1 sequence (whole entry): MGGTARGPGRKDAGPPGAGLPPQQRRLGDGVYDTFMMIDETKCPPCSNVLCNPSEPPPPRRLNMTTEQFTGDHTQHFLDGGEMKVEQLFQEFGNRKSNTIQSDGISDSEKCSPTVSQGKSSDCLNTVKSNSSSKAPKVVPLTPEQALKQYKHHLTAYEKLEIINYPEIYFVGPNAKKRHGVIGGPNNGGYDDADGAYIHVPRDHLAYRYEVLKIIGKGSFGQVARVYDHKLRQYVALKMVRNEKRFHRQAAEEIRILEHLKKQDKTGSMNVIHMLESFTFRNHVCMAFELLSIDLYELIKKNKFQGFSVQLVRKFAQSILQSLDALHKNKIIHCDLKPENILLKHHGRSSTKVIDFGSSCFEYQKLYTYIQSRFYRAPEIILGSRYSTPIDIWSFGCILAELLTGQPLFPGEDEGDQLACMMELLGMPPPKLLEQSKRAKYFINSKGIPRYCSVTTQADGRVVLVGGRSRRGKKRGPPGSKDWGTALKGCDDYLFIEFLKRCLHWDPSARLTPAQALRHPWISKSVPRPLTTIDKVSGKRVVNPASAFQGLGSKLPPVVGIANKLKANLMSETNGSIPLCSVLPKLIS
How it was run: (§1)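 Single-point profiling at 10 µM in a panel of 78 protein kinases. Kinase activity is expressed as a percentage relative to control assays without compound.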

[2] = target: Serine/threonine-protein kinase Nek6 (Homo sapiens) (UniProt Q9HC98); assay: Inhibition of NEK6 assessed as residual activity at 10 uM by Cherenkov counting relative to control in presence of 50 uM ATP
Sequence of Serine/threonine-protein kinase Nek6 (Homo sapiens) (Q9HC98 whole entry): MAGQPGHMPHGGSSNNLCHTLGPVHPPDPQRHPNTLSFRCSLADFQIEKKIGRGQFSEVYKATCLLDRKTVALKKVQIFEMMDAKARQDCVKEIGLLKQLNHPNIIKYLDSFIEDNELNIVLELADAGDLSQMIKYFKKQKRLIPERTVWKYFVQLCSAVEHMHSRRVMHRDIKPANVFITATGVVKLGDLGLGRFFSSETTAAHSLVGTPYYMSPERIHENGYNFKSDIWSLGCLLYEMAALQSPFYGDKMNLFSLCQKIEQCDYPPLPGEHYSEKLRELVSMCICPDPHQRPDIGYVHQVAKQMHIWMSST

[3] = target: T2, Serine/threonine-protein kinase 3 (Homo sapiens) (UniProt Q13188); assay: Inhibition of MST2 assessed as residual activity at 10 uM by Cherenkov counting relative to control in presence of 20 uM ATP
T2 sequence (whole entry): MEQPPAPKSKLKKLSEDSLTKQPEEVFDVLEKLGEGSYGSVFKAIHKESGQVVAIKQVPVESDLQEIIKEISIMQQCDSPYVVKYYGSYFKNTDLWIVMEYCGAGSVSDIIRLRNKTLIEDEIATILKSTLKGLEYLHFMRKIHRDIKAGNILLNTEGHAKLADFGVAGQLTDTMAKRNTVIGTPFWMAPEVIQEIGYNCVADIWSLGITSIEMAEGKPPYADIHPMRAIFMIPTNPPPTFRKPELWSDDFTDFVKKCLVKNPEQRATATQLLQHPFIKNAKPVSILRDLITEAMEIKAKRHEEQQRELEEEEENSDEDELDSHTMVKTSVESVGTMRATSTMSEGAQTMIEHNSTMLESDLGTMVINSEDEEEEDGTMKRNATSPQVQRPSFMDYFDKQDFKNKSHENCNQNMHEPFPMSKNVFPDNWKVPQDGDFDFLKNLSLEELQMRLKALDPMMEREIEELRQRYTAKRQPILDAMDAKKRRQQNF

[4] = target: Casein kinase I isoform delta (Homo sapiens, UniProt P48730); assay: Inhibition of CK1delta assessed as residual activity at 10 uM by Cherenkov counting relative to control in presence of 20 uM ATP
Sequence of Casein kinase I isoform delta (P48730 whole entry, looked up, canonical isoform): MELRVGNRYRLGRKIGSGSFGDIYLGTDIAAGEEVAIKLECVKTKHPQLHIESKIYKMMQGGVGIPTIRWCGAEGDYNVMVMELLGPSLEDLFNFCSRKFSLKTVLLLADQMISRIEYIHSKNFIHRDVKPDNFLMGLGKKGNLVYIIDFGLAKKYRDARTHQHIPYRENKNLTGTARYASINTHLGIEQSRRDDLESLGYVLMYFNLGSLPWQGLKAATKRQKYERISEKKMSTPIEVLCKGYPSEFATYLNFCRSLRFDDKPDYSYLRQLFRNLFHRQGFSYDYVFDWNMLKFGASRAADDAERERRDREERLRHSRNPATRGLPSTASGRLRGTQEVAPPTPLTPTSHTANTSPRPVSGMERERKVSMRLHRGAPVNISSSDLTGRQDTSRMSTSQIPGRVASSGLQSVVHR
How it was run: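 CK1δ tested within a 78-protein-kinase panel with compound at 10 µM. Activity is expressed as a percentage of kinase activity relative to control assays run without compound.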

[5] = target: Glycogen synthase kinase-3 beta (Homo sapiens) (UniProt P49841); assay: Inhibition of GSK3-beta assessed as residual activity at 10 uM by Cherenkov counting relative to control in presence of 5 uM ATP; how it was run: as §1
[6] = target: Fibroblast growth factor receptor 1 (Homo sapiens) (UniProt P11362); assay: Inhibition of FGFR1 assessed as residual activity at 10 uM by Cherenkov counting relative to control in presence of 20 uM ATP; how it was run: as §1
Sequence of Fibroblast growth factor receptor 1 (Homo sapiens) (P11362 22-822 limits assumed): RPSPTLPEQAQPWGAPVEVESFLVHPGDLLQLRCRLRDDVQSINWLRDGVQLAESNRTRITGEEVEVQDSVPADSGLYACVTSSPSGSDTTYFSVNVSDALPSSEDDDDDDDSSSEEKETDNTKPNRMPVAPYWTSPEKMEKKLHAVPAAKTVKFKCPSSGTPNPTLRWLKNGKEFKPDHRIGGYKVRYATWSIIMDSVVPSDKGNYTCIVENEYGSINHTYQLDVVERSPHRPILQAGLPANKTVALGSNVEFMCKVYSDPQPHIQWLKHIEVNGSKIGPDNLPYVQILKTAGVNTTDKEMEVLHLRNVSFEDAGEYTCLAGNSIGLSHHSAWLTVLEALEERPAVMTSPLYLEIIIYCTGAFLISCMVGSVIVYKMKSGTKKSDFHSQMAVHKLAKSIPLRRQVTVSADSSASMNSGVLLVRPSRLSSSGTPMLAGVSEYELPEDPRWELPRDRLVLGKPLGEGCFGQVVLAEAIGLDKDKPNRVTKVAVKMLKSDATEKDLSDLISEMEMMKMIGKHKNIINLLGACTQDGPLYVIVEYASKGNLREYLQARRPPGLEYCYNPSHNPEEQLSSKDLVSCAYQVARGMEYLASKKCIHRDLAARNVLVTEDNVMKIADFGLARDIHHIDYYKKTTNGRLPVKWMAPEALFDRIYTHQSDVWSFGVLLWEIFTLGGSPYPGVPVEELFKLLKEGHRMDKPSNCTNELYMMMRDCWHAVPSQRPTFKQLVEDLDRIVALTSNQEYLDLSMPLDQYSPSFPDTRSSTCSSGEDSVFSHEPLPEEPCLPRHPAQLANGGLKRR

[7] = target: Serine/threonine-protein kinase pim-2 (Homo sapiens) (UniProt Q9P1W9); assay: Inhibition of PIM2 assessed as residual activity at 0.1 uM by Cherenkov counting relative to control in presence of 5 uM ATP
Sequence of Serine/threonine-protein kinase pim-2 (Homo sapiens) (Q9P1W9 whole entry, looked up): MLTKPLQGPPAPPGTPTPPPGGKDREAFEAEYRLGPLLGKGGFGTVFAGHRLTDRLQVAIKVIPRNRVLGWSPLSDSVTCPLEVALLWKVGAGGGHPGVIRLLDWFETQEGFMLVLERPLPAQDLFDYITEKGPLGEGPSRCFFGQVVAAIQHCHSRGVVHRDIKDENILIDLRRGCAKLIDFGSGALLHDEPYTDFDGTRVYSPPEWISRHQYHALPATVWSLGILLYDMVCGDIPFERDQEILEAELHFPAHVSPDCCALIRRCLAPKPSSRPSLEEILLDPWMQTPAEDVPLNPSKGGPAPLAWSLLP
How it was run: (§2)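 Single-concentration selectivity screen at 0.1 μM against a panel of 76 protein kinases. Each kinase was run at an ATP level approximating its Km for ATP. Output is mean residual activity as % of the control assay without compound, n = 3 ± SD.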

[8] = target: Mitogen-activated protein kinase 3 (Homo sapiens) (UniProt P27361); assay: Inhibition of ERK1 assessed as residual activity at 0.1 uM by Cherenkov counting relative to control in presence of 5 uM ATP
Sequence of Mitogen-activated protein kinase 3 (Homo sapiens) (P27361 whole entry): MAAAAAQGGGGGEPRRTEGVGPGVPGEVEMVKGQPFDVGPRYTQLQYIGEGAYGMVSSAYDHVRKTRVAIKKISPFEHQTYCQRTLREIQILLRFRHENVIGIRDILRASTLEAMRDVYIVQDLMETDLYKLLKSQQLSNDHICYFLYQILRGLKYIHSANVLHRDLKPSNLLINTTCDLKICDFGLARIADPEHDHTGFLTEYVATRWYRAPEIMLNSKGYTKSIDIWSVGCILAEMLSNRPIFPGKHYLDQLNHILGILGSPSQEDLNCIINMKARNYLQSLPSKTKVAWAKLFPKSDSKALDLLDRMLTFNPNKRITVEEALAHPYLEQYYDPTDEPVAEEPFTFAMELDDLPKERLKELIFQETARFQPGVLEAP
How it was run: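 Single-concentration screen at 0.1 µM across a panel of 76 protein kinases. Each kinase was run at an ATP concentration approximating its ATP Km. Results are % mean residual activity versus control assays without compound (n = 3 ± SD).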

[9] = target: Proto-oncogene tyrosine-protein kinase Src (Homo sapiens) (UniProt P12931); assay: Inhibition of Src assessed as residual activity at 0.1 uM by Cherenkov counting relative to control in presence of 50 uM ATP
Sequence of Proto-oncogene tyrosine-protein kinase Src (Homo sapiens) (P12931 2-536 limits assumed): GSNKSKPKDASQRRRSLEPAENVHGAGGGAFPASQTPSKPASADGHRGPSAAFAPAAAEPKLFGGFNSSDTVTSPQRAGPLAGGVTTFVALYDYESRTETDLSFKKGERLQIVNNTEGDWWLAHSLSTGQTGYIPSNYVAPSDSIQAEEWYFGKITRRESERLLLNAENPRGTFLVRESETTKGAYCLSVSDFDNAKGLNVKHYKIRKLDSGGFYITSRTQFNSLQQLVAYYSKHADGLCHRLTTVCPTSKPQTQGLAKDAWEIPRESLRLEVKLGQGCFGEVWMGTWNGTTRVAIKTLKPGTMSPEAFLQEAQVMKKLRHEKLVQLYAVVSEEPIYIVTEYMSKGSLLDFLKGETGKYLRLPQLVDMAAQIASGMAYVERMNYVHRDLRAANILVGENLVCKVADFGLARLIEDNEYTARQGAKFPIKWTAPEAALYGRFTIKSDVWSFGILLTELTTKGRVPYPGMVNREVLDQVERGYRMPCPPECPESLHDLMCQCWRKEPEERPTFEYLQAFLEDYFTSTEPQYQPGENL
How it was run: (§3)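 Single-concentration screen at 0.1 μM in a 76-kinase panel. ATP for each kinase was set near its Km for ATP. Residual activity is given as a percentage of control assays without compound, mean of n = 3 ± SD.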

[10] = target: Insulin receptor (Homo sapiens) (UniProt P06213); assay: Inhibition of histidine-tagged IR assessed as residual activity at 0.1 uM by Cherenkov counting relative to control in presence of 20 uM ATP; how it was run: as §3
Sequence of Insulin receptor (Homo sapiens) (P06213 28-758 limits assumed): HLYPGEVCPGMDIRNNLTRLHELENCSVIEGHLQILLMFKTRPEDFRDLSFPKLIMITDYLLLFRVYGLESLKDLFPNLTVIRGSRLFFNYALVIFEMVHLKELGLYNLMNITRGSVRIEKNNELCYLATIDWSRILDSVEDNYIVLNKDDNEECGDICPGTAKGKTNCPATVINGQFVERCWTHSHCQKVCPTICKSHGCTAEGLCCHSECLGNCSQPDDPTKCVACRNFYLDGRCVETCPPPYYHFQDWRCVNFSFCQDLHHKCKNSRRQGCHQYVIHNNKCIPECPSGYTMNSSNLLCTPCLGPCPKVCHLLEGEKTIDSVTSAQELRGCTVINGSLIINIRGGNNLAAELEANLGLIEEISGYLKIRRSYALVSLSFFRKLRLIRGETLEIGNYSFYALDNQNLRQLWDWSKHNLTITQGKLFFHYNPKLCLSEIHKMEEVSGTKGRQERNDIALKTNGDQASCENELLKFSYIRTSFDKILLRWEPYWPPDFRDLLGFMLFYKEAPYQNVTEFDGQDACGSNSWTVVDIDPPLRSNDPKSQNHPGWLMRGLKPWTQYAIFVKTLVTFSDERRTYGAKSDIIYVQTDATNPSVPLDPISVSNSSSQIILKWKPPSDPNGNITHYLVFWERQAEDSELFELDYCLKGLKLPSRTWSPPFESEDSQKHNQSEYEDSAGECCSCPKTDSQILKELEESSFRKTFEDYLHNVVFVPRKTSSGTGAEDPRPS
Sequence of Insulin receptor (Homo sapiens) (P06213 763-1382 limits assumed): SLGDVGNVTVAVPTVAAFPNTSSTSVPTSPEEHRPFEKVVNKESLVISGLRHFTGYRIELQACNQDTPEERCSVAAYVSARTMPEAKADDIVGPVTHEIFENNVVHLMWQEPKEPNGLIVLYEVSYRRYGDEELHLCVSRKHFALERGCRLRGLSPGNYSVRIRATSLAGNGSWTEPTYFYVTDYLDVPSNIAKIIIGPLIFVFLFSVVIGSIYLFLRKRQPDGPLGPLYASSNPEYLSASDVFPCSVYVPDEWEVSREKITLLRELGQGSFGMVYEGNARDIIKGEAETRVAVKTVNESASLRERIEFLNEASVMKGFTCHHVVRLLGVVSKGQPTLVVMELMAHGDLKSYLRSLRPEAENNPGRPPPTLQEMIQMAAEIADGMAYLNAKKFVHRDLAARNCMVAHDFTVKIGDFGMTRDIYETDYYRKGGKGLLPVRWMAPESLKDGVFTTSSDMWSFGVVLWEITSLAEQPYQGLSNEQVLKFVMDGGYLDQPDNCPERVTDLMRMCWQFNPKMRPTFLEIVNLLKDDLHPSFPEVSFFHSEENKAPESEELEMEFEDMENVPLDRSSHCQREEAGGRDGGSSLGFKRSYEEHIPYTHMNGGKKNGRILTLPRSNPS

[11] = Inhibition of VEGFR assessed as residual activity at 0.1 uM by Cherenkov counting relative to control in presence of 20 uM ATP; how it was run: as §3
[12] = target: Mitogen-activated protein kinase 8 (Homo sapiens) (UniProt P45983); assay: Inhibition of JNK1 assessed as residual activity at 0.1 uM by Cherenkov counting relative to control in presence of 20 uM ATP; how it was run: as §2
Sequence of Mitogen-activated protein kinase 8 (Homo sapiens) (P45983 whole entry): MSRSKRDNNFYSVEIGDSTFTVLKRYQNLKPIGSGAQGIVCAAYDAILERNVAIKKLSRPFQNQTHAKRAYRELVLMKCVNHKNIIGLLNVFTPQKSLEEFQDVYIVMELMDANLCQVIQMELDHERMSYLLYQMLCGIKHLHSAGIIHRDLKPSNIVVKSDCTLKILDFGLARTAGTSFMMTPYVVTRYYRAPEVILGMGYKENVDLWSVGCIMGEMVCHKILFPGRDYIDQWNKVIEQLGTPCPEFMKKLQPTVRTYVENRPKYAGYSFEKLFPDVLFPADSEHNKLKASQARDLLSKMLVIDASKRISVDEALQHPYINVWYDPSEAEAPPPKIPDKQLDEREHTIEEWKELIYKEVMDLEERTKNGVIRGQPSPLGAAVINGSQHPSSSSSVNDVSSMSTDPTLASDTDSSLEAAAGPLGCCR

[13] = target: Dual specificity mitogen-activated protein kinase kinase 1 (Homo sapiens) (UniProt Q02750); assay: Inhibition of MKK1 assessed as residual activity at 0.1 uM by Cherenkov counting relative to control in presence of 5 uM ATP; how it was run: as §2
[14] = target: MAP kinase-interacting serine/threonine-protein kinase 1 (Homo sapiens) (UniProt Q9BUB5); assay: Inhibition of MNK1 assessed as residual activity at 0.1 uM by Cherenkov counting relative to control in presence of 50 uM ATP; how it was run: as §2
Sequence of MAP kinase-interacting serine/threonine-protein kinase 1 (Homo sapiens) (Q9BUB5 whole entry, looked up): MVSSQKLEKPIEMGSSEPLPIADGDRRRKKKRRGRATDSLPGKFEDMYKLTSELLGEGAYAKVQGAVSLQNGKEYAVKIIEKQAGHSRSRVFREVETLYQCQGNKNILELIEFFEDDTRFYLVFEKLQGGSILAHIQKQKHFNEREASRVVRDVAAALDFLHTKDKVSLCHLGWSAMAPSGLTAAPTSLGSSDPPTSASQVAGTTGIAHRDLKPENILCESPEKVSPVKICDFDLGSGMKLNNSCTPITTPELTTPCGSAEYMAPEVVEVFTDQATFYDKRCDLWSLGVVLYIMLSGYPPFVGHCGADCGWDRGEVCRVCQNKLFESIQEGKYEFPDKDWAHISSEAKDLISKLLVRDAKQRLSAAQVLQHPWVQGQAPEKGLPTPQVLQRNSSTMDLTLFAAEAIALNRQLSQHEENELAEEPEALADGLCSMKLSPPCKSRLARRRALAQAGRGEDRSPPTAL

| Activity [1] | Activity [2] | Activity [3] | Activity [4] | Activity [5] | Activity [6] | Activity [7] | Activity [8] | Activity [9] | Activity [10] | Activity [11] | Activity [12] | Activity [13] | Activity [14] | Structure (SMILES) |
| --- | --- | --- | --- | --- | --- | --- | --- | --- | --- | --- | --- | --- | --- | --- |
| 101% | 108% | 95% | 55% | 85% | 95% |  |  |  |  |  |  |  |  | CC(C)c1noc(-c2ccc(F)cc2)c1-c1ccncc1 |
| 97% | 112% | 95% | 6% | 75% | 81% |  |  |  |  |  |  |  |  | CC(C)c1onc(-c2ccc(F)cc2)c1-c1ccncc1 |
|  |  |  |  |  |  | 101% | 101% | 63% | 94% | 46% | 53% | 18% | 96% | COc1ccc(/C=C/C(=O)Nc2cc(-c3[nH]c([S+](C)[O-])nc3-c3ccc(F)cc3)ccn2)c(OC)c1 (stereo not drawn) |
|  |  |  |  |  |  | 87% | 94% | 49% | 94% | 33% | 90% | 27% | 91% | COc1ccc(/C=C/C(=O)Nc2cc(-c3[nH]c(SC)nc3-c3ccc(F)cc3)ccn2)c(OC)c1 |
